System: Acinetobacter baumannii
Assay: Synergistic antibacterial activity against Acinetobacter baumannii PR440 producing OXA-23/24/40 assessed as cefepime MIC at 4 ug/ml by broth microdilution method
Format: functional
Settings: dose 4 µg/ml

SMILES | MIC
O.O=C(NC1CCNCC1)[C@@H]1CC[C@@H]2CN1C(=O)N2OS(=O)(=O)O [RELEBACTAM] | > 16 µg/mL

System: Acinetobacter baumannii
Assay: Synergistic antibacterial activity against Acinetobacter baumannii PR319 producing OXA-23/24/40 assessed as cefepime MIC at 4 ug/ml by broth microdilution method
Format: functional
Settings: dose 4 µg/ml

SMILES | MIC
O.O=C(NC1CCNCC1)[C@@H]1CC[C@@H]2CN1C(=O)N2OS(=O)(=O)O [RELEBACTAM] | > 16 µg/mL

System: Klebsiella pneumoniae
Assay: Synergistic antibacterial activity against Klebsiella pneumoniae 1315/2198 producing KPC-3 assessed as cefepime MIC at 4 ug/ml by broth microdilution method
Format: functional
Settings: dose 4 µg/ml
Procedure, shortened: (§1)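 Broth microdilution per CLSI guidelines, using custom frozen panels. […] Each partner drug was also tested alone. MICs were run in triplicate and the modal value is reported.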

SMILES | MIC
O.O=C(NC1CCNCC1)[C@@H]1CC[C@@H]2CN1C(=O)N2OS(=O)(=O)O [RELEBACTAM] | 0.25 µg/mL

System: Acinetobacter baumannii
Assay: Synergistic antibacterial activity against ADC deleted Acinetobacter baumannii transfected with pWH1266 OXA-23 assessed as cefepime MIC at 4 ug/ml by broth microdilution method
Format: functional
Settings: dose 4 µg/ml

SMILES | MIC
O.O=C(NC1CCNCC1)[C@@H]1CC[C@@H]2CN1C(=O)N2OS(=O)(=O)O [RELEBACTAM] | > 16 µg/mL

System: Klebsiella pneumoniae
Assay: Synergistic antibacterial activity against Klebsiella pneumoniae 935/1884 producing KPC-3 assessed as meropenem MIC at 4 ug/ml by broth microdilution method
Format: functional
Settings: dose 4 µg/ml

SMILES | MIC
O.O=C(NC1CCNCC1)[C@@H]1CC[C@@H]2CN1C(=O)N2OS(=O)(=O)O [RELEBACTAM] | ≤ 0.12 µg/mL

System: Acinetobacter baumannii
Assay: Synergistic antibacterial activity against Acinetobacter baumannii PR381 producing OXA-24/40 assessed as cefepime MIC at 4 ug/ml by broth microdilution method
Format: functional
Settings: dose 4 µg/ml

SMILES | MIC
O.O=C(NC1CCNCC1)[C@@H]1CC[C@@H]2CN1C(=O)N2OS(=O)(=O)O [RELEBACTAM] | > 16 µg/mL

System: Escherichia coli
Assay: Synergistic antibacterial activity against Escherichia coli DH10B transfected with pBC SK (-) PDC-3 assessed as cefepime MIC at 4 ug/ml by broth microdilution method
Format: functional
Settings: dose 4 µg/ml
Procedure, shortened: as §1

SMILES | MIC
O.O=C(NC1CCNCC1)[C@@H]1CC[C@@H]2CN1C(=O)N2OS(=O)(=O)O [RELEBACTAM] | ≤ 0.12 µg/mL

System: Klebsiella pneumoniae
Assay: Synergistic antibacterial activity against Klebsiella pneumoniae 11978 producing OXA-48 assessed as cefepime MIC at 4 ug/ml by broth microdilution method
Format: functional
Settings: dose 4 µg/ml
Procedure, shortened: as §1

SMILES | MIC
O.O=C(NC1CCNCC1)[C@@H]1CC[C@@H]2CN1C(=O)N2OS(=O)(=O)O [RELEBACTAM] | 2 µg/mL

System: Pseudomonas aeruginosa
Assay: Synergistic antibacterial activity against Pseudomonas aeruginosa 839 assessed as meropenem MIC at 4 ug/ml by broth microdilution method
Format: functional
Settings: dose 4 µg/ml

SMILES | MIC
O.O=C(NC1CCNCC1)[C@@H]1CC[C@@H]2CN1C(=O)N2OS(=O)(=O)O [RELEBACTAM] | 1 µg/mL

System: Bacteria
Assay: Inhibition of bacteria ADC-7 assessed as half life using nitrocefin as substrate
Settings: not given

SMILES | T1/2
O.O=C(NC1CCNCC1)[C@@H]1CC[C@@H]2CN1C(=O)N2OS(=O)(=O)O [RELEBACTAM] | 39 min

System: Klebsiella pneumoniae
Assay: Synergistic antibacterial activity against Klebsiella pneumoniae 11978 producing OXA-48 assessed as meropenem MIC at 4 ug/ml by broth microdilution method
Format: functional
Settings: dose 4 µg/ml
Procedure, shortened: as §1

SMILES | MIC
O.O=C(NC1CCNCC1)[C@@H]1CC[C@@H]2CN1C(=O)N2OS(=O)(=O)O [RELEBACTAM] | > 16 µg/mL

System: Klebsiella pneumoniae
Assay: Synergistic antibacterial activity against Klebsiella pneumoniae jefferson 1775 producing OXA-48 assessed as meropenem MIC at 4 ug/ml by broth microdilution method
Format: functional
Settings: dose 4 µg/ml

SMILES | MIC
O.O=C(NC1CCNCC1)[C@@H]1CC[C@@H]2CN1C(=O)N2OS(=O)(=O)O [RELEBACTAM] | 2 µg/mL

System: Bacteria
Assay: Inhibition of bacteria KPC-2 assessed as second order rate constant K2/K using nitrocefin as substrate
Settings: not given
Procedure, shortened: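 Steady-state kinetics, 10 mM phosphate-buffered saline pH 7.4. Progress curves recorded with fixed enzyme and nitrocefin and increasing nM inhibitor. Each curve fitted to a time-course equation to give k_obs. k2/K derived from these and corrected for nitrocefin concentration relative to its Km.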

SMILES | K
O.O=C(NC1CCNCC1)[C@@H]1CC[C@@H]2CN1C(=O)N2OS(=O)(=O)O [RELEBACTAM] | 2.8 10^4/M/s

System: Klebsiella pneumoniae
Assay: Synergistic antibacterial activity against Klebsiella pneumoniae jefferson 1775 producing OXA-48 assessed as cefepime MIC at 4 ug/ml by broth microdilution method
Format: functional
Settings: dose 4 µg/ml

SMILES | MIC
O.O=C(NC1CCNCC1)[C@@H]1CC[C@@H]2CN1C(=O)N2OS(=O)(=O)O [RELEBACTAM] | 0.25 µg/mL

System: Escherichia coli
Assay: Synergistic antibacterial activity against Escherichia coli DH10B transfected with pBC SK (-) KPC-2 assessed as meropenem MIC at 4 ug/ml by broth microdilution method
Format: functional
Settings: dose 4 µg/ml

SMILES | MIC
O.O=C(NC1CCNCC1)[C@@H]1CC[C@@H]2CN1C(=O)N2OS(=O)(=O)O [RELEBACTAM] | ≤ 0.12 µg/mL

System: Acinetobacter baumannii
Assay: Synergistic antibacterial activity against Acinetobacter baumannii PR476 producing OXA-24/40 assessed as cefepime MIC at 4 ug/ml by broth microdilution method
Format: functional
Settings: dose 4 µg/ml

SMILES | MIC
O.O=C(NC1CCNCC1)[C@@H]1CC[C@@H]2CN1C(=O)N2OS(=O)(=O)O [RELEBACTAM] | 2 µg/mL

System: Klebsiella pneumoniae
Assay: Synergistic antibacterial activity against Klebsiella pneumoniae 660/1568 producing KPC-3 assessed as cefepime MIC at 4 ug/ml by broth microdilution method
Format: functional
Settings: dose 4 µg/ml
Procedure, shortened: as §1

SMILES | MIC
O.O=C(NC1CCNCC1)[C@@H]1CC[C@@H]2CN1C(=O)N2OS(=O)(=O)O [RELEBACTAM] | 0.25 µg/mL

System: Bacteria
Assay: Inhibition of bacteria ADC-7 assessed as Koff rate using nitrocefin as substrate incubated for 30 mins
Settings: not given

SMILES | K
O.O=C(NC1CCNCC1)[C@@H]1CC[C@@H]2CN1C(=O)N2OS(=O)(=O)O [RELEBACTAM] | 3 10^-4/s

System: Pseudomonas aeruginosa
Assay: Synergistic antibacterial activity against Pseudomonas aeruginosa 795 assessed as cefepime MIC at 4 ug/ml by broth microdilution method
Format: functional
Settings: dose 4 µg/ml

SMILES | MIC
O.O=C(NC1CCNCC1)[C@@H]1CC[C@@H]2CN1C(=O)N2OS(=O)(=O)O [RELEBACTAM] | > 16 µg/mL

System: Klebsiella pneumoniae
Assay: Synergistic antibacterial activity against Klebsiella pneumoniae 729/1679 producing KPC-3 assessed as meropenem MIC at 4 ug/ml by broth microdilution method
Format: functional
Settings: dose 4 µg/ml
Procedure, shortened: as §1

SMILES | MIC
O.O=C(NC1CCNCC1)[C@@H]1CC[C@@H]2CN1C(=O)N2OS(=O)(=O)O [RELEBACTAM] | ≤ 0.12 µg/mL

System: Escherichia coli
Assay: Synergistic antibacterial activity against Escherichia coli DH10B assessed as meropenem MIC at 4 ug/ml by broth microdilution method
Format: functional
Settings: dose 4 µg/ml

SMILES | MIC
O.O=C(NC1CCNCC1)[C@@H]1CC[C@@H]2CN1C(=O)N2OS(=O)(=O)O [RELEBACTAM] | ≤ 0.12 µg/mL
